From ChEMBL document CHEMBL4334463, “Free Ligand 1D NMR Conformational Signatures To Enhance Structure Based Drug Design of a Mcl-1 Inhibitor (AZD5991) and Other Synthetic Macrocycles” (J Med Chem, 2019) come the findings set out here.

As usually defined, the logD is the decadic logarithm of the distribution of all forms, ionised or not, between an organic phase and buffer at a given pH. A low value points to a more hydrophilic compound. In general, IC50 refers to the concentration that gives 50% inhibition. A low value points to inhibition by little substance. For orientation: Ki means a dissociation constant, usually derived from enzyme kinetics or from competition with a known ligand. Lower therefore signals a stronger hold on the target. What is called Kd is the free concentration of one partner at which half of the binding sites on the other are occupied at equilibrium, for simple one-to-one binding. Read a high Kd as lower affinity.

The nature of data set [1]: Lipophilicity, logD of the compound at pH 7.4. The data set is classed as physicochemical. The note with it: buffer. An outline of the steps:
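Shake-flask partitioning to determine logD, with the aqueous phase at pH 7.4.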

For data set [2], the target named is T1, B-cell lymphoma 6 protein (Homo sapiens, UniProt P41182). As to the kind of experiment: Inhibition of Bcl6 (unknown origin) by TR-FRET assay. For orientation: In TR-FRET formats the signal depends on donor and acceptor labels being close together.
In data set [3] the target is T2, Induced myeloid leukemia cell differentiation protein Mcl-1 (Homo sapiens, UniProt Q07820). As to the kind of experiment: Inhibition of Mcl1 (unknown origin) by TR-FRET assay.
Target sequence in this assay (Q07820 whole entry): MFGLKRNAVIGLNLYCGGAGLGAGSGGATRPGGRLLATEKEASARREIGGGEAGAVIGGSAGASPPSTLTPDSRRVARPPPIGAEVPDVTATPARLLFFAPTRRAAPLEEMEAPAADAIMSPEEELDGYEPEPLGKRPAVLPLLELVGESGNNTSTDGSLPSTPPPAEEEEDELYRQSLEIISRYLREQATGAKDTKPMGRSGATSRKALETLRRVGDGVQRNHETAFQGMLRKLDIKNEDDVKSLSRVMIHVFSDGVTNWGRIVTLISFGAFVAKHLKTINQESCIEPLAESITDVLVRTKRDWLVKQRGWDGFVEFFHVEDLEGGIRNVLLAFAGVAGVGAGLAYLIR
For data set [4], the target named is T1, B-cell lymphoma 6 protein.
The target in data set [5] is T2, Induced myeloid leukemia cell differentiation protein Mcl-1.
Target sequence in this assay (Q07820 whole entry): as above
For data set [6] the target is unchanged. As to the kind of experiment: Binding affinity to Mcl-1 (unknown origin) by SPR assay.
Target sequence in this assay (Q07820 whole entry, looked up): as the sequence (Q07820 whole entry) above

On to `Cc1cc(CSCc2nn(C)c(C)c2-c2cccc3c(CCCOc4cccc5ccccc45)c(C(=O)O)[nH]c23)nn1C`, for which the log distribution coefficient (logD) in data set [1] worked out at 4.2. In turn, `C[C@@H]1CCCCN(C)c2cc(n3ncc(C#N)c3n2)Nc2cc3c(c(c2)O1)N(C)C(=O)CC3` had a half-inhibitory concentration (IC50) in data set [2] of 0.025 µM. Moreover, the log distribution coefficient (logD) in data set [1] amounted to 4. Take `C[C@@H]1CCN(C)C(=O)C[C@@H](Cc2ccc(Cl)c(Cl)c2)NC(=O)CN2C(=O)[C@H](CCc3ccccc32)NC(=O)C[C@H](Cc2ccc(Cl)cc2)N1`: in data set [3], the Ki was 0.739 µM. Take `N#Cc1cnn2c3cc(nc12)N1C[C@H](C[C@H]1CO)OC/C=C/COc1cc(cc2c1NC(=O)CC2)N3`: the log distribution coefficient (logD) in data set [1] stood at 2.2. In data set [4], this molecule registered a T1/2 of 2 min.

In the case of `CN1CCCN[C@@H](Cc2ccc(S(C)(=O)=O)cc2)CC(=O)N[C@H]2CCc3ccccc3N(CC(=O)N[C@H](Cc3ccc(Cl)c(CCc4ccccc4)c3)CC1=O)C2=O`, the logD in data set [1] stood at 4.1. For the same molecule, the T1/2 in data set [5] is 0.3 min. Take `Cc1nn(C)c(C)c1-c1cccc2c(CCCOc3cccc4ccccc34)c(C(=O)O)[nH]c12`: the Kd in data set [6] turned out to be 0.48 µM. This molecule displayed a log distribution coefficient (logD) in data set [1] of 3.6. In data set [3], the Ki was 0.29 µM. `N#Cc1cnn2c3cc(nc12)N1CC[C@@H](C1)OC/C=C/COc1cc(cc2c1NC(=O)CC2)N3`: the log distribution coefficient (logD) in data set [1] came to 2.4.

Molecule `O=C1C[C@@H](Cc2ccc(Cl)c(Cl)c2)NC(=O)CN2C(=O)[C@H](CCc3ccccc32)NC(=O)C[C@H](Cc2ccc(Cl)cc2)NCCCN1` showed a logD in data set [1] of 3.7. In data set [3], the Ki stood at 5.21 µM.

For the molecule `CC1CCN[C@@H](Cc2ccc(Cl)cc2)CC(=O)N[C@H]2CCc3ccccc3N(CC(=O)N[C@H](Cc3ccc(Cl)c(Cl)c3)CC(=O)N1C)C2=O` (stereo in doubt; 11), the Ki in data set [3] was 4.96 µM. `N#Cc1cnn2c(Nc3ccc4c(c3)CCC(=O)N4)cc(N3CCC[C@H]3CC(=O)O)nc12`: the logD in data set [1] is -0.4.

In the case of `C[C@H]1CCN(C)C(=O)C[C@@H](Cc2ccc(Cl)c(Cl)c2)NC(=O)CN2C(=O)[C@H](CCc3ccccc32)NC(=O)C[C@H](Cc2ccc(Cl)cc2)N1`, the affinity in data set [3] corresponds to a Ki of 0.048 µM. In data set [1], `CN1CCCN[C@@H](Cc2ccc(Cl)cc2)CC(=O)N[C@H]2CCc3ccccc3N(CC(=O)N[C@H](Cc3ccc(Cl)c(Cl)c3)CC1=O)C2=O` had a logD of 4.3. The affinity in data set [3] corresponds to a Ki of 0.155 µM.

Turning to `CNC(=O)C[C@@H](Cc1ccc(Cl)c(Cl)c1)NC(=O)CN1C(=O)[C@@H](NC(=O)C[C@@H](N)Cc2ccc(Cl)cc2)CCc2ccccc21`, the logD in data set [1] was found to be 3.8. This molecule returned an inhibition constant Ki in data set [3] of 1.99 µM. In data set [1], `N#Cc1cnn2c(Nc3ccc4c(c3)CCC(=O)N4)cc(N3CCC[C@H]3CO)nc12` displayed a logD of 2.3. In the case of `CN1CCCCCOc2cc(cc3c2N(C)C(=O)CC3)Nc2cc1nc1c(C#N)cnn21`, in data set [2], half-maximal inhibition (IC50) required 0.19 µM. Besides, the logD in data set [1] was 3.6. For `CC1CCN[C@@H](Cc2ccc(Cl)cc2)CC(=O)N[C@H]2CCc3ccccc3N(CC(=O)N[C@H](Cc3ccc(Cl)c(Cl)c3)CC(=O)N1C)C2=O` (stereo in doubt; 12), in data set [3], affinity was put at a Ki of 0.3 µM.
